# Assay outcomes from PubChem BioAssay.
# E coli WT exp: E. coli BW25113 growth inhibition, expanded screen | OD600 absorbance | growth inhibition, % at 100 µM | hit rate 0.15% among 98,000 | AID 710;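 active = growth inhibition above about 50% at one test dose, limit read from the data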;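 also: growth measured after 20 h incubation at 37 °C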
# MMP13 inh: MMP13 (human) collagenase inhibition | P45452 | MMP-13 fTHP FRET cleavage, Mca fluorescence | inhibition, % at 4 µM | hit rate 0.07% among 65,000 | AID 570;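 active = inhibition above the mean of compound-free control plate wells plus 3 SD, cut at about 14% in these data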;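 also: 0% = DMSO wells and 100% = wells with reference MMP-13 inhibitor after basal subtraction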
# HePTP inh: inhibitors of human HePTP phosphatase. P35236. hit rate 0.64% among 110,000. inhibition, % at 20 µM. recombinant HePTP phosphatase activity, OD absorbance; in the data active = inhibition above about 50%;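 also: plate controls were vehicle for no effect and reference inhibitor for full effect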
# Target sequence (P35236 whole entry, looked up): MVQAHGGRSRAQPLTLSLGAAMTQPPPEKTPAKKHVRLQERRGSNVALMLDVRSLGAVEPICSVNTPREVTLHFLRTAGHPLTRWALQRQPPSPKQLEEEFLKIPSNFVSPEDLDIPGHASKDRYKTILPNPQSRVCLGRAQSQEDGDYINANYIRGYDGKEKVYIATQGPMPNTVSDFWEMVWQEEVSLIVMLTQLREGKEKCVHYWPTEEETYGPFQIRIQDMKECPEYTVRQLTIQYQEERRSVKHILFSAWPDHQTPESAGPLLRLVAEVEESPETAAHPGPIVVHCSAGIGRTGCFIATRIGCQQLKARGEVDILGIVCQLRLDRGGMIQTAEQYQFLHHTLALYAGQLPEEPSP
# tolC growth inh: E. coli tolC mutant growth inhibition. growth inhibition, % at 10 µM (by protocol). hit rate 2.2% among 65,000. E. coli BW25113 tolC mutant growth, OD615. AID 573;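 active = growth inhibition at or above a cutoff equal to the mean over every tested compound plus 3 SD, cut at about 60% in these data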;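 also: growth measured after 20 h incubation at 37 °C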
#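 signal = optical density read at 615 nm | test system = E. coli ΔtolC::kan strain BW25113 | timing = 20 h compound exposure of bacteria at 37 °C | buffer or medium = LB medium plus 50 µg/mL kanamycin | compound dosing = 10 µM final, single dose | evaluation = % inhibition of E. coli growth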
# Ec RNAP inh: inhibitors of Escherichia coli RNA polymerase; P0A8V2; E. coli RNA polymerase, fluorescence transcription assay; inhibition, %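 (tested at 10 µM)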; hit rate 0.2% among 62,000; AID 559; in the data active = inhibition above about 20%;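 also: 0% = enzyme without compound and 100% = no enzyme blank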
# AP complement: orthogonal test for alternative complement pathway inhibitors. Human serum alternative complement pathway, LPS-coated ELISA, C3 deposition; tested in compound mixtures. inhibition, % at 5 µM. hit rate 0.08% among 62,000. AID 1235;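 active = inhibition above 30% in each of the two pooled mixtures holding the compound, so the lower value exceeds 30%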;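 also: 0% = serum in Mg-EGTA without compound and 100% = EDTA serum blank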
#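 Medium: diluted human serum in Mg2+-EGTA GVB++. Assay system: human serum complement alternative pathway, C3 deposition onto LPS. Also added: Plate-bound LPS. Technique: Anti-C3 ELISA, OD 450 nm. Measure: percent inhibition. Incubation: 1 h at 37 °C. Dosing: 5 µM each compound, pools of ten, 50 µM per pool.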
# Active calls of the source: *; nt = not tested or not shown. This excerpt belongs to a sample that is enriched for hits.
SMILES,E coli WT exp,MMP13 inh,HePTP inh,tolC growth inh,Ec RNAP inh,AP complement
O=C(COc1ccccc1Cl)NNC(=O)c1ccncc1,nt,nt,101*,nt,nt,nt
Cc1ccc(-c2cc(C(=O)NCCCN3CCOCC3)no2)cc1,1,4,4,-5,1,15
COc1ccc(/C=C/C(=O)NCc2ccc(OC)cc2)cc1,nt,nt,3,nt,nt,nt
Cc1ccc(NC(=O)N(Cc2ccccc2)C(C)C2CC2)cc1 (stereo unspecified),nt,nt,102*,nt,nt,nt
Cc1cc2cc(C(c3nnnn3C3CCCC3)N(Cc3cccnc3)Cc3ccco3)c(=O)[nH]c2cc1C (stereo unspecified),-16,nt,nt,nt,nt,nt
CCCC(NS(=O)(=O)c1ccc(C)cc1)C(=O)O (stereo unspecified),-4,nt,nt,nt,nt,nt
COc1ccc2nc(NC(=O)c3cc4ccccc4o3)sc2c1,nt,nt,8,nt,nt,nt
CCOc1cccc(-c2nc3cc(C)ccc3o2)c1,0,-2,4,100*,nt,10
O=[N+]([O-])c1ccccc1C=NCCC12CC3CC(CC(C3)C1)C2,nt,nt,-7,nt,nt,nt
O=C(CSc1nnnn1C1CCCCC1)Nc1nc2c(s1)CCCC2,3,7,1,98*,8,-1
CC1=C(C(=O)OC2CCCC2)C(c2ccc(C)o2)C2=C(CC(c3cccs3)CC2=O)N1 (stereo unspecified),-5,8,-10,65*,8,-2
CN(C)c1ccc(NS(=O)(=O)c2ccc(N3C(=O)CCC3=O)cc2)cc1,nt,nt,9,nt,nt,nt
Nc1c(C(=O)NCc2ccc3c(c2)OCO3)c2nc3ccccc3nc2n1CCCN1CCOCC1,0,-194,3,95*,-4,13
CCOc1ccc(S(=O)(=O)n2cc(-c3ccc(F)cc3)c(N)n2)cc1,-8,nt,nt,nt,nt,nt
O=C(NCC1CCCO1)c1ccc2c(=O)n(CC3CCCO3)c(=S)[nH]c2c1 (stereo unspecified),5,nt,nt,nt,nt,nt
CC1(C(=O)NCc2cccnc2)CCC(=O)N1Cc1cccs1 (stereo unspecified),1,-1,-8,-12,6,36*
CCOc1ccc(Nc2cc(C)nc(-n3nc(C)cc3C)n2)cc1,10,1,3,72*,nt,1
CCC1CCc2c(sc(NC(=O)c3ccc(Br)o3)c2C(=O)OC)C1 (stereo unspecified),nt,nt,104*,nt,nt,nt
O=C(C1=C(O)C(=O)N(c2nncs2)C1c1ccc(Cl)cc1)c1cccs1 (stereo unspecified),nt,nt,3,nt,nt,nt
O=C(O)c1nn2c(C(F)(F)F)c3c(nc2c1Cl)-c1ccccc1CC3,nt,nt,70*,nt,nt,nt
Cc1oc2c(CN3CCOCC3)c(O)ccc2c(=O)c1-c1ccc(Br)cc1,1,-80,3,99*,3,3
Cc1onc(-c2ccccc2)c1C(=O)Nc1cccc(Cl)c1,nt,nt,4,nt,nt,nt
Cc1cccc(N=c2oc3cc(O)ccc3cc2C(N)=O)c1,8,-232,5,98*,-4,14
Cc1ccc2c(c1)c(C)c(C)n2CC(O)Cn1nc(C)c(Br)c1C (stereo unspecified),-8,1,nt,82*,nt,nt
COc1ccc(CN2CCN(CC3CC4C=CC3C4)CC2)c(OC)c1OC (stereo unspecified),nt,nt,4,nt,nt,nt
SMILES,E coli WT exp,MMP13 inh,HePTP inh,tolC growth inh,Ec RNAP inh,AP complement
COc1ccc(-c2cnc(SCC(=O)Nc3cc(C)on3)n2Cc2ccco2)cc1,-13,3,1,80*,-2,26
CCOC(=O)C1=C(C)N=C2SCC(=O)N2C1c1ccc(-c2cccc([N+](=O)[O-])c2)o1 (stereo unspecified),nt,nt,7,nt,nt,nt
c1ccc(N(c2ccccc2)c2nc(N3CCCC3)nc(-n3ccnc3)n2)cc1,5,8,5,6,1,6
O=C(Nc1ccc(Cl)cc1)NC1CCCCC1Cc1ccco1 (stereo unspecified),9,nt,nt,nt,nt,nt
CCC(=O)N1CCN(c2cc3c(cc2F)c(=O)c(C(=O)O)cn3CC)CC1,nt,-18,4,100*,4,0
C=CCN1C(=O)/C(=C\c2ccc(-c3cc([N+](=O)[O-])ccc3C)o2)C(=O)NC1=S,nt,nt,102*,nt,nt,nt
Cc1cccc(-c2cc3nc4c(c(N5CCC6(CC5)OCCO6)n3n2)CCCC4)c1,nt,1,6,51,-9,-5
O=C(CN(Cc1ccco1)C(=O)CNS(=O)(=O)c1ccc(Cl)cc1)NC1CCCCC1,0,2,11,-17,6,5
O=C(N1CCN(c2ccc(F)cc2)CC1)C12CC3CC(CC(C3)C1)C2,4,2,7,3,7,5
COCCN(CCOC)c1ncnc2c1cnn2-c1ccccc1,nt,-8,6,-8,3,15
CCOC(=O)c1cc2sc(C)cc2n1CC(=O)Nc1cccc(C)c1C,-13,0,-3,0,3,-9
